High-throughput results as filed in PubChem.
MLL AF4-AF9 inh: MLL-AF4/AF9 protein interaction inhibition. AID 651704. AlphaScreen, biotin-AF4 peptide binding to FLAG-AF9. inhibition, % at 10 µM. P42568. actives 0.47% (n = 350,000);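 active = every replicate reaching a set inhibition limit, whatever the replicate mean, cut at about 25% in these data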;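 also: 0% = plate neutral control median and 100% = total signal loss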
E-sel inducer: E-selectin induction on HUVECs | activation, % at 7.58 µM | actives 0.37% (n = 260,000) | HUVEC E-selectin immunofluorescence imaging; normalized: neutral wells 0, TNF-alpha wells 100 | P16581;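 active = mean E-selectin-positive cell signal at least 10% of the positive control, reached in at least 60% of replicates, without over 20% cell loss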
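Test system: HUVEC | Signal: Immunofluorescence imaging | Read-out: Percent E-selectin-positive cells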
RAD54 inh: RAD54 (human) branch migration inhibition; Q92698; RAD54 Holliday junction branch migration, FAM/BHQ fluorescence; inhibition, % at 10.4 µM; actives 0.14% (n = 360,000); AID 602329;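 active = mean normalized replicate activity at least 40 and at least half of replicates scoring 40 or more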;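 also: 0% = median of neutral control wells and 100% = median of positive control wells; inhibitors cause a drop in the FAM fluorescence signal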
rRNA inh HTS: inhibits bacterial ribosomal RNA function over humanized ribosomes | E. coli WT GFP vs humanized-ribosome RFP mutants, fluorescence, 24 h; stronger effect = lower value; DMSO median 0, no signal -100 | GFP signal change (wild-type ribosome), % (test concentration not listed) | actives 1.6% (n = 350,000) | AID 720706;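 active = significant combined selectivity score with lowered wild-type GFP, culture density cut under 30%, mutant RFP and density less affected; inactive = any of these conditions unmet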
RAD52 inh: RAD52 (human) annealing inhibition; P43351; recombinant RAD52 DNA annealing, FRET fluorescence; inhibition, % at 18.7 µM; actives 0.46% (n = 360,000); AID 651710;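 active = every replicate showing at least 50% inhibition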
Target sequence (P43351 whole entry, looked up): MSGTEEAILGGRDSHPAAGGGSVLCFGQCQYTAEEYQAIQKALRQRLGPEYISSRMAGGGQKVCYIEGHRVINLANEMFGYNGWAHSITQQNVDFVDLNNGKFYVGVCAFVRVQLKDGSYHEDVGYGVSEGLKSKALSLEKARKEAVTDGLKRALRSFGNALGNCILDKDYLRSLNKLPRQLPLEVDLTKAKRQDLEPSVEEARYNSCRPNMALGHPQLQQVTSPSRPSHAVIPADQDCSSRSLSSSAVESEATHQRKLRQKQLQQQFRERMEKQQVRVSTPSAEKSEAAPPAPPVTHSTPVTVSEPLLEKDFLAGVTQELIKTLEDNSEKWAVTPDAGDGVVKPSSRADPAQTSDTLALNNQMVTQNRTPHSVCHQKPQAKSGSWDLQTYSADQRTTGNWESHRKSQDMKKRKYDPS
INS-1E GSIS act: GLuc luminescence reporter in INS-1E cells, primary screen for activators of glucose-dependent secretion of insulin; INS-1E GLuc reporter insulin secretion, 2-3 h; activation, % at 16.6 µM; actives 0.61% (n = 370,000); AID 743287;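 active = lowest replicate activation of at least 40%, so every replicate reaches that level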;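 also: 0% = median of neutral control wells and 100% = median of IBMX positive control wells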
The depositor's hits bear a star; i = inactive; ? = inconclusive; . = no result shown; ! = not confirmed by another sample. Shown are actives, neighbours in structure and some others; about 2.6% of the full set was active somewhere.

SMILES | MLL AF4-AF9 inh | E-sel inducer | RAD54 inh | rRNA inh HTS | RAD52 inh | INS-1E GSIS act
COc1ccc(-c2cn(CC[C@@H]3CC[C@@H](NC(=O)NC(C)C)[C@@H](CO)O3)nn2)cc1 | -4 | 0 | 0 | 0 | -4 | -3
COc1ccc2c(c1)CCc1cc(C(=O)O)sc1-2 | -35 | 0 | -7 | -10 | -10 | 65*
CS(=O)(=O)NCCNc1ccc(Cl)cc1[N+](=O)[O-] | 1 | 0 | . | -2 | -3 | -4
O=c1[nH]c(CN2CCN(c3ccc(O)cc3)CC2)nc2scc(-c3ccc(Cl)cc3)c12 | 10 | 0 | . | -24* | -7 | 53*
Cc1ccc(SCc2[nH]nc3c2C(c2ccco2)C(C#N)=C(N)O3)cc1 (centres undefined) | . | . | 10 | . | . | .
O=C(/C=C/Nc1ccccc1C(=O)O)c1cccs1 | . | . | . | . | . | 5
O=C(O)c1ccc(N/N=C/C2=C(N3CCOCC3)C(=C\c3ccccc3)/CC2)cc1 | 2 | . | . | -36* | -294 | 28
CCn1c(O)c(C=Nc2ccccc2)sc1=S | 4 | . | . | 9 | -28 | -3
C=CCc1ccc(OCCOc2ccc(/C=N/n3cnnc3)cc2OCC)c(OC)c1 | . | . | -1 | . | . | 61*
Cc1ccc(S(=O)(=O)C=CS(=O)(=O)c2ccc(C)cc2)cc1 | 5 | . | 5 | 3 | -3 | 87*
Fc1ccc(-c2ccc(C3[C@@H]4CN(Cc5cccc(F)c5)C[C@H]3N4)cc2)cc1 (some centres undefined) | ? | 0 | . | -57 | 94*! | 376*!
Cc1ccccc1CN(C)Cc1cc(=O)oc2c(C)c(C)ccc12 | -2 | 2 | 2 | -4 | -8 | 93*
C[C@H]1CCCCO[C@H](CN(C)Cc2ccc(C(F)(F)F)cc2)[C@@H](C)CN([C@@H](C)CO)C(=O)c2cc(N(C)C)ccc2O1 | 33* | 0 | 4 | -6 | 19 | -30
O=C1Nc2cc(C(=O)NCCCN3CCCC3)ccc2S/C1=C/c1ccccc1F | 13 | 3 | 10 | -15 | 26 | -14
C[C@@H]1CCCCO[C@@H](CN(C)CC2CC2)[C@@H](C)CN([C@H](C)CO)C(=O)c2cc(NS(=O)(=O)c3cn(C)cn3)ccc2O1 | -6 | 0 | 5 | -4 | 11 | -13
Cc1noc(C)c1S(=O)(=O)Nc1ccc2c(c1)C(=O)N([C@@H](C)CO)C[C@H](C)[C@H](CN(C)Cc1ccc3c(c1)OCO3)OCCCC[C@H](C)O2 | 6 | 0 | 2 | -2 | 6 | -3
O=C(COc1ccc(Cl)cc1)NCCCNC(=O)c1cnccn1 | 2 | 34* | 4 | 4 | -7 | 6
Cc1cccc(-c2ccc([C@H]3[C@H]4CN(C(=O)c5cccnc5)CCCCN4[C@H]3CO)cc2)c1 | 26* | 0 | -3 | 2 | 6 | -8
CCCN(C)C[C@@H]1Oc2cc(C#CCC(C)C)ccc2S(=O)(=O)N([C@@H](C)CO)C[C@@H]1C | 7 | 0 | 2 | 0 | 51* | -15
CCOc1cc(/C=N/n2cnnc2)ccc1O | 1 | . | -2 | 10 | 3 | 34
CCN1/C(=C/C=C/c2oc3ccc(-c4ccccc4)cc3[n+]2CC)Oc2ccc(-c3ccccc3)cc21 | -30 | 218* | -304 | 87 | i | 5
COc1ccc(CCNC(=O)c2ccc(N(C)S(=O)(=O)c3ccc(C)cc3)cc2)cc1OC | 1 | . | 7 | -21 | 7 | -25
Cc1[nH][nH]c(=O)c1C(c1c(C)[nH][nH]c1=O)c1cn(Cc2ccc(Cl)c(Cl)c2)c2ccccc12 | 9 | . | 8 | -30* | -15 | -19
CCN1CCN(C(=O)c2ccc3c(=O)n(CCC4=CCCCC4)c(=O)[nH]c3c2)CC1 | . | 0 | 2 | . | . | .
Cc1nc(N2CCN(c3ccccc3)CC2)nc2c1C(=O)CC(c1ccccc1)C2 (centres undefined) | . | . | -2 | . | . | .
SMILES | MLL AF4-AF9 inh | E-sel inducer | RAD54 inh | rRNA inh HTS | RAD52 inh | INS-1E GSIS act
Cc1ccc(NC(=O)CN(C)Cc2ccc(Cl)cc2)cc1 | -2 | 0 | . | -30* | -14 | -3
COCc1n[nH]c(=S)n1-c1ccccc1 | . | . | -3 | . | . | .
Cc1nnn(-c2nonc2N)c1C(=O)NNC(=O)c1ccc(Cl)c(Cl)c1 | -1 | 5 | . | -26* | -20 | 12
C/C(=N\Nc1ccccn1)c1ccc2c(c1)OCO2 | 14 | 1 | 3 | -1 | -9 | 7
COc1ccc(-c2c[n+](CC(=O)N3c4ccccc4Sc4ccccc43)c3n2CCC3)cc1 | 12 | 0 | . | -45* | 7 | -41
O=C(C1CC1)N1CC(=O)N2[C@H](C1)[C@H](c1ccc(C#CCc3ccccc3)cc1)[C@@H]2CO | 0 | 0 | . | -1 | 8 | -16
COc1ccc(-c2ccc(SCC(=O)NCC3CCCO3)nn2)cc1OC (centres undefined) | 0 | 2 | 0 | 5 | 7 | 75*
COc1ccc(C=CC(=O)c2cc(O)ccc2O)cc1 | 0 | 0 | 1 | -36* | -19 | .
COc1ccc(OC)c(NC(=O)Nc2nc(C(N)CCc3ccccc3)cs2)c1 (centres undefined) | 28* | 0 | 6 | -57 | -21 | .
C[C@@H]1CN([C@@H](C)CO)S(=O)(=O)c2ccc(/C=C/c3ccccc3)cc2O[C@@H]1CN(C)C(=O)NC1CCCC1 | 4 | -5 | 4 | -6 | -2 | 2
Cc1nnc(SCC(=O)Nc2cc(Cl)ccc2Cl)n1CC1CCCO1 (centres undefined) | -2 | . | 1 | 0 | -12 | 73*
S=C(NN=C1CCCCCC1)Nc1ccc(Cl)cc1 | 4 | . | . | -6 | -8 | -8
CCOC(=O)CCSc1nc(N2CCOCC2)c2c(c1C#N)CC(C)(C)OC2 | -6 | 0 | . | 6 | -12 | -2
CCSc1ccc(-c2cc(NC=O)c3ncc(-c4cccc(C(=O)N(C)C)c4)n3c2)cc1 | 0 | -2 | -8 | 1 | -16 | -26
O=[N+]([O-])c1ccc(/C=N/NC(=S)Nc2ccc(Cl)cc2Cl)s1 | -2 | . | 0 | -19* | -15 | -19
Cc1nnn(C23CC4CC(CC(CC(=O)Nc5ccc(C)c(C)c5)(C4)C2)C3)n1 | 5 | . | -7 | -19* | -19 | -29
CCNc1nc(N)c(C(=C(C#N)C#N)c2ccccc2)s1 | . | . | 18 | . | . | .
Cc1noc(C)c1S(=O)(=O)N(C)C[C@H]1OCCCC[C@H](C)Oc2ccc(NS(=O)(=O)c3cccs3)cc2C(=O)N([C@H](C)CO)C[C@H]1C | 1 | 0 | 0 | 4 | -18 | -13
O=c1cc(SCc2ccccc2)nc[nH]1 | 38* | . | 7 | . | -7 | .
Cc1ccc(C)c(N(CC(=O)NC2CCCC2)C(=O)c2oc(C(C)(C)C)cc2C)c1 | 10 | . | 4 | -16* | -10 | -20
